Values belong to the compound of their own block, whether it stands above or below them.
Tests used:
[1] = target: T1, Casein kinase I isoform alpha (Homo sapiens, UniProt P48729); assay: Inhibition of CK1 using KRRRALS(p)VASLPGL as substrate after 40 mins by scintillation counter
Target sequence in this assay (P48729 whole entry, canonical isoform): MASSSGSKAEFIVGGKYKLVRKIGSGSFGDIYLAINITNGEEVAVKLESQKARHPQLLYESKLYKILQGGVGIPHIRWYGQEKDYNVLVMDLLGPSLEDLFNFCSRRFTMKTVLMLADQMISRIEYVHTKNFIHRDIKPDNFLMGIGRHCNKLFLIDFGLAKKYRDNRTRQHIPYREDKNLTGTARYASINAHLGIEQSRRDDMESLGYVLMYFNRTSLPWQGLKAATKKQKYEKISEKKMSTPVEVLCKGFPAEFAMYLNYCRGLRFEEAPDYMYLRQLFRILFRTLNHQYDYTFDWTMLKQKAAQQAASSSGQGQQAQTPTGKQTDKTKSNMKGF

[2] = target: T1, Casein kinase I isoform alpha; assay: Inhibition of CK1 using KRRRALS(p)VASLPGL as substrate at 10 uM after 40 mins by scintillation counter
Procedure, shortened: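 Radiometric CK1 assay with substrate KRRRALS(p)VASLPGL and [γ-³³P]ATP plus 10 mM Mg acetate, in 20 mM MOPS, 1 mM EDTA, 0.01% Brij-35 and 5% glycerol. Reactions were spotted onto P30 filtermat, washed three times for 5 min in 75 mM phosphoric acid and once in methanol, dried, then scintillation counted. Run twice; mean activity reported.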
Target sequence in this assay (P48729 2-337 limits assumed): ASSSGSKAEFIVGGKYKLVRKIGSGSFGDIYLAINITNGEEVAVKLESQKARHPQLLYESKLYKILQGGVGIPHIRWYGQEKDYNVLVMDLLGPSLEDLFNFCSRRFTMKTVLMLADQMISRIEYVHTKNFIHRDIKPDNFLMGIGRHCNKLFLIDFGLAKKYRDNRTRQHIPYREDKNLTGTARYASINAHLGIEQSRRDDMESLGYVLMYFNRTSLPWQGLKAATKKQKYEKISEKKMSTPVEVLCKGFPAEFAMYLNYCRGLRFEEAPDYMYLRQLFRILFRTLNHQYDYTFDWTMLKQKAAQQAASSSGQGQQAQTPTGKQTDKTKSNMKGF

[3] = target: ALK tyrosine kinase receptor (Homo sapiens) (UniProt Q9UM73); assay: Inhibition of ALK at 10 uM
Chain of ALK tyrosine kinase receptor (Homo sapiens) (Q9UM73 19-1620 limits assumed): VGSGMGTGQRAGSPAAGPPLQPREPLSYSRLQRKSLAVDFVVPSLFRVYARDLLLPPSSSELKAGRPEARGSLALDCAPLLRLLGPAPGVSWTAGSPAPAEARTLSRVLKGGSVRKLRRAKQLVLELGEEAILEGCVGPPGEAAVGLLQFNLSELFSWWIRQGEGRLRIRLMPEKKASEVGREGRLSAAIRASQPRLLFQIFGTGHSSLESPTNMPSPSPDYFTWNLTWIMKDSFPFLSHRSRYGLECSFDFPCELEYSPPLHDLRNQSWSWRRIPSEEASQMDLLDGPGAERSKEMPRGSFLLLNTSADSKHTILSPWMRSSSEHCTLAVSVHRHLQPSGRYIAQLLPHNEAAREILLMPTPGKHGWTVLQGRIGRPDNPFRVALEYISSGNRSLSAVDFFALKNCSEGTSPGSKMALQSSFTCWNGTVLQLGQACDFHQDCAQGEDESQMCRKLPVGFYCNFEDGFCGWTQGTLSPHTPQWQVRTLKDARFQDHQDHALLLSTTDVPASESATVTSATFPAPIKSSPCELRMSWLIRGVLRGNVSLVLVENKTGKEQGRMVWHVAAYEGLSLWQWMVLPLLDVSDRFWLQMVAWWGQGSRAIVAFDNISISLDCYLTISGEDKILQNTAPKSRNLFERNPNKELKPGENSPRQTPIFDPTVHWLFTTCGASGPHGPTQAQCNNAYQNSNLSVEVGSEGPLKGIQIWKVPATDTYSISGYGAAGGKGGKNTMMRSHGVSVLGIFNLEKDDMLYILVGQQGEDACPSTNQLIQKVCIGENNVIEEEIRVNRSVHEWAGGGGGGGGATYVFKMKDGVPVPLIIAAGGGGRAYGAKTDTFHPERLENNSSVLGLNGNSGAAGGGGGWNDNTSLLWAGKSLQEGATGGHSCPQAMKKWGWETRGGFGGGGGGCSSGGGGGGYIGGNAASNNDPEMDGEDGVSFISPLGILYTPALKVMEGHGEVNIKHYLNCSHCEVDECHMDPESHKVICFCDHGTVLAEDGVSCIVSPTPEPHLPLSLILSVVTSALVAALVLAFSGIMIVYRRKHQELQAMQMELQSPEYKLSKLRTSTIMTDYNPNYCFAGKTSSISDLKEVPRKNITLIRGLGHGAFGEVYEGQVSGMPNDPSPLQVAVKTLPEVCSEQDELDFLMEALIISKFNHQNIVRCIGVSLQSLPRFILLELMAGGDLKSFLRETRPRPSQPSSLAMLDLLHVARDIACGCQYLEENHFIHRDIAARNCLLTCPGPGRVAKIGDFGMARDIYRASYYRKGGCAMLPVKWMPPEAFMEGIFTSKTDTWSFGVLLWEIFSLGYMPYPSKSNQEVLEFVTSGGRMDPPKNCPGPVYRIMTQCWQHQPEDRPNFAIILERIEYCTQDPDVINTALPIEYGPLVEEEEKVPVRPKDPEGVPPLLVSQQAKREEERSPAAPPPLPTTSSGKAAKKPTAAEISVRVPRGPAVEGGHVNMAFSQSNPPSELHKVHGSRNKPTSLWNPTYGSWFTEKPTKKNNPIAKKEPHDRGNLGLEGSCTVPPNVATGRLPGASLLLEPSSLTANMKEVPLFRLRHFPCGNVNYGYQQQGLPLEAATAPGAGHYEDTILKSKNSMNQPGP
Procedure, shortened: (§1)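 Kinase inhibition was tested through a commercial kinase profiling service. Each assay was run twice and mean activity calculated.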

[4] = target: Tyrosine-protein kinase receptor UFO (Homo sapiens) (UniProt P30530); assay: Inhibition of Axl at 10 uM; procedure, shortened: as §1
[5] = target: Serine/threonine-protein kinase mTOR (Homo sapiens) (UniProt P42345); assay: Inhibition of mTOR at 10 uM; procedure, shortened: as §1
[6] = target: Serine/threonine-protein kinase PLK1 (Homo sapiens) (UniProt P53350); assay: Inhibition of Plk1 at 10 uM; procedure, shortened: as §1
Chain of Serine/threonine-protein kinase PLK1 (Homo sapiens) (P53350 whole entry): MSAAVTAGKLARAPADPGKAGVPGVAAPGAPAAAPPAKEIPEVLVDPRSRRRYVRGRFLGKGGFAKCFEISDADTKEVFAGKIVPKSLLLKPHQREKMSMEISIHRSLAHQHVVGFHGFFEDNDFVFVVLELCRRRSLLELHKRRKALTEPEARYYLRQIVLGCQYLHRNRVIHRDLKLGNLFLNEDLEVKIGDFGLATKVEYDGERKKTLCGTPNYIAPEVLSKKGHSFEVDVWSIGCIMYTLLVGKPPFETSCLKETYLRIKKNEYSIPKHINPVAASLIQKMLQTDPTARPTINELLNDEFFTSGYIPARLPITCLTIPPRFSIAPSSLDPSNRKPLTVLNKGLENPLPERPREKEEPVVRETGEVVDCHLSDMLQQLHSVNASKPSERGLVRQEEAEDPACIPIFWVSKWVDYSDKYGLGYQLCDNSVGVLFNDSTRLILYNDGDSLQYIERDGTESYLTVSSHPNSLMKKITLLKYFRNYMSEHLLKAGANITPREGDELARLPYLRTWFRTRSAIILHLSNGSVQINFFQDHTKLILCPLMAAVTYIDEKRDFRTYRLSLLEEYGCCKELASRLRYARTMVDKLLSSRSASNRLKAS

[7] = target: Hepatocyte growth factor receptor (Homo sapiens) (UniProt P08581); assay: Inhibition of Met at 10 uM; procedure, shortened: as §1
[8] = target: Epidermal growth factor receptor (Homo sapiens) (UniProt P00533); assay: Inhibition of EGFR at 10 uM; procedure, shortened: as §1
[9] = target: Cyclin-dependent kinase 1 (Homo sapiens) (UniProt P06493); assay: Inhibition of CDK1 at 10 uM; procedure, shortened: as §1
Chain of Cyclin-dependent kinase 1 (Homo sapiens) (P06493 whole entry, looked up): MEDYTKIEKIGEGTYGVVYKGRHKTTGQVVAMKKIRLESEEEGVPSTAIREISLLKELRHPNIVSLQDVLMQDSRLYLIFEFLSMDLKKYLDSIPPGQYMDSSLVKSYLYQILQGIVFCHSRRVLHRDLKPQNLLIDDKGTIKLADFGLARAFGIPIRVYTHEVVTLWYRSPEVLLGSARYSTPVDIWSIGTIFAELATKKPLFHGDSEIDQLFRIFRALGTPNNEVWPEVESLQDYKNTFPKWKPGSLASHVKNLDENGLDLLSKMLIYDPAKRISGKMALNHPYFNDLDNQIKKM

[10] = target: Fibroblast growth factor receptor 2 (Homo sapiens) (UniProt P21802); assay: Inhibition of FGFR2 at 10 uM; procedure, shortened: as §1
[11] = target: Glycogen synthase kinase-3 alpha (Homo sapiens) (UniProt P49840); assay: Inhibition of GSK3alpha at 10 uM; procedure, shortened: as §1
Chain of Glycogen synthase kinase-3 alpha (Homo sapiens) (P49840 2-483 limits assumed): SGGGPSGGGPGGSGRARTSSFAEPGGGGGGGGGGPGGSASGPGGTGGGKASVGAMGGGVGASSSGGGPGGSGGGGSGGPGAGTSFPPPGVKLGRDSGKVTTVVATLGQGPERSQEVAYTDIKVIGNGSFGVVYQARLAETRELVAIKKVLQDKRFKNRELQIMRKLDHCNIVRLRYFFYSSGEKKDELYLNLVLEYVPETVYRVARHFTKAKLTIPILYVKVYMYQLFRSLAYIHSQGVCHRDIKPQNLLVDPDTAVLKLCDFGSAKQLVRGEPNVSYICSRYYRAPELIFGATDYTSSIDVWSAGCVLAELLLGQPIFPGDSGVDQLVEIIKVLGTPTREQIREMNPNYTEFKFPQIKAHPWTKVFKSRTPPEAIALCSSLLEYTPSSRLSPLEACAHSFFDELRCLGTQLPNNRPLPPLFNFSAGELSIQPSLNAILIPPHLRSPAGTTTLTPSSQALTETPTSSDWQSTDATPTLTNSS

[12] = target: Receptor-type tyrosine-protein kinase FLT3 (Homo sapiens) (UniProt P36888); assay: Inhibition of Flt3 at 10 uM; procedure, shortened: as §1
Chain of Receptor-type tyrosine-protein kinase FLT3 (Homo sapiens) (P36888 whole entry): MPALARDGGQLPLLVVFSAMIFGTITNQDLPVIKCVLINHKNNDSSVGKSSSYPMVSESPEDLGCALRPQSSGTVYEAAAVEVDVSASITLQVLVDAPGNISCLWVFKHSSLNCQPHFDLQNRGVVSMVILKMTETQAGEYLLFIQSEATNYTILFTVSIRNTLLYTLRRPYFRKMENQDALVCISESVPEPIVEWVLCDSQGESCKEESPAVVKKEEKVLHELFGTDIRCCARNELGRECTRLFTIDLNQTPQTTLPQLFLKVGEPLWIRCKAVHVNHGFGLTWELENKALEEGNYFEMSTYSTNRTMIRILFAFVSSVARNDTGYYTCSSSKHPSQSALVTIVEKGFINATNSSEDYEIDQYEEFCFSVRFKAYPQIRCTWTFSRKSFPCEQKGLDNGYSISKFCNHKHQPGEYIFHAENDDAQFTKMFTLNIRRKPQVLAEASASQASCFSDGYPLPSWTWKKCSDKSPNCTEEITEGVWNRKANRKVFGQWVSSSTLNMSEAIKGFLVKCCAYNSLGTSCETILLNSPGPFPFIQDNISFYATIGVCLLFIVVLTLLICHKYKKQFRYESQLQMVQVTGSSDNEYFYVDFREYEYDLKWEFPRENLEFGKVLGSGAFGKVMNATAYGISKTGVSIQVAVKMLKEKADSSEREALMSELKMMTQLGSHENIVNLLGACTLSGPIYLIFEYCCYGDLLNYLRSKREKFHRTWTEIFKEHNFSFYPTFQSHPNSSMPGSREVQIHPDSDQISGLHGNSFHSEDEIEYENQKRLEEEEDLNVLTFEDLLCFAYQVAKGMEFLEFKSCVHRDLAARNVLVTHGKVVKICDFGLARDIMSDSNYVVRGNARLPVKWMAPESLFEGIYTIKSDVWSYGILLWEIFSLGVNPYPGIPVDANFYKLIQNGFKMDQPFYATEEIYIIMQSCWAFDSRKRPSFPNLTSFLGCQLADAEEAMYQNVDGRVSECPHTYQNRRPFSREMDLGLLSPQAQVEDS

[13] = target: Platelet-derived growth factor receptor alpha (Homo sapiens) (UniProt P16234); assay: Inhibition of PDGFRalpha at 10 uM; procedure, shortened: as §1
[14] = target: Vascular endothelial growth factor receptor 2 (Homo sapiens) (UniProt P35968); assay: Inhibition of KDR at 10 uM; procedure, shortened: as §1

Structure (SMILES): COc1cc(OC)c(C=C2C(O)=Nc3ccccc32)c(OC)c1 [IC261]
IC50 [1]: 1000 nM

Structure (SMILES): C[C@@H](NC(=O)Nc1cccc(Nc2ncc3c(N)[nH]nc3n2)c1)c1ccccc1
IC50 [1]: 2470 nM

Structure (SMILES): NCCNS(=O)(=O)c1ccc(Cl)c2ccncc12
IC50 [1]: 10000 nM

Structure (SMILES): Nc1n[nH]c2nc(Nc3ccc(NC(=O)Nc4ccc(F)c(Cl)c4)cc3)ncc12
IC50 [1]: > 10000 nM

Structure (SMILES): CC[C@H](CO)Nc1nc(Nc2cccc(-c3ccccn3)c2)c2ncn(C(C)C)c2n1
IC50 [1]: 14 nM

Now from value to compound:

inhibition [2]: 100%
inhibition [3]: 26%
inhibition [4]: 46%
inhibition [5]: 0%
inhibition [6]: 0%
inhibition [7]: 99%
inhibition [8]: 92%
inhibition [9]: 42%
inhibition [10]: 35%
inhibition [11]: 34%
inhibition [12]: 90%
inhibition [13]: 82%
inhibition [14]: 96%
Structure (SMILES): Nc1n[nH]c2nc(Nc3cccc(NC(=O)Nc4ccc(F)c(Cl)c4)c3)ncc12

IC50 [1]: 78 nM
Structure (SMILES): Nc1[nH]nc2nc(Nc3cccc(NC(=O)Nc4ccc(F)c(Cl)c4)c3)ncc12

IC50 [1]: 142 nM
Structure (SMILES): CC(C)(C)c1cc(NC(=O)Nc2cccc(Nc3ncc4c(N)n[nH]c4n3)c2)n[nH]1

IC50 [1]: > 10000 nM
Structure (SMILES): C[C@@H](NC(=O)Nc1ccc(Nc2ncc3c(N)n[nH]c3n2)cc1)c1ccccc1

From ChEMBL document CHEMBL2086267, “Discovery of N6-phenyl-1H-pyrazolo[3,4-d]pyrimidine-3,6-diamine derivatives as novel CK1 inhibitors using common-feature pharmacophore model based virtual screening and hit-to-lead optimization” (Eur J Med Chem, 2012)
